Data taken from ChEMBL document CHEMBL3112410, “Reaction intermediate analogues as bisubstrate inhibitors of pantothenate synthetase” (Bioorg Med Chem, 2014).
Activity calls are given as the source filed them. The calls are words filed in the database; no cut-off is given here.

Assays:
[1] = tested on: Mycobacterium tuberculosis; test: Antimycobacterial activity against wild type Mycobacterium tuberculosis H37RvMA assessed as growth inhibition up to 250 uM after 7 to 14 days; type: functional
Procedure, shortened: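 H37RvMA grown in 7H9 to OD600 ~0.2, diluted 500-fold into wells holding 2-fold serial compound dilutions (starting concentration 4 mM) in 7H9. Incubated at 37 °C. Growth was read by eye on days 7, 10 and 14.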

Pantothenate synthetase = biological target: T1, Pantothenate synthetase (Mycobacterium tuberculosis, UniProt P9WIL5); test: Competitive inhibition of Mycobacterium tuberculosis recombinant PanC expressed in Escherichia coli BL21 (DE3) using pantoic acid and ATP as substrate by Michaelis-Menten equation analysis
T1 sequence (P9WIL5 whole entry): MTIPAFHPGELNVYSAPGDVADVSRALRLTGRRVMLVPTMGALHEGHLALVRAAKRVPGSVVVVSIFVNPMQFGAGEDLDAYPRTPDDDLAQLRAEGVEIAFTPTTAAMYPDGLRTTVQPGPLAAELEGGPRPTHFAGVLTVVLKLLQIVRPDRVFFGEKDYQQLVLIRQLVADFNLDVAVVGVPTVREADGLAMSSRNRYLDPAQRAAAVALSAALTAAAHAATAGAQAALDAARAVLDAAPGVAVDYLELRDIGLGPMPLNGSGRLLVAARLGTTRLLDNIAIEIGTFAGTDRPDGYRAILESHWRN
Procedure, shortened: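 N-terminal His6 PanC (pET28b, BL21(DE3), Ni-NTA purified), 400 nM. Continuous MesG pyrophosphate-coupled assay with pyrophosphatase and purine nucleoside phosphorylase, A360, 25 °C. Buffer 100 mM HEPES pH 8.0, 10 mM MgCl2, up to 5% DMSO. Pantoic acid varied 50–300 μM at 2.6 mM ATP, 2.4 mM β-alanine, several fixed inhibitor levels, PanC-initiated. Initial rates fit to the competitive equation for Ki.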

[2] = tested on: Mycobacterium tuberculosis; test: Antimycobacterial activity against PanC deficient Mycobacterium tuberculosis H37RvMA assessed as growth inhibition up to 2 mM after 7 to 14 days; type: functional
Procedure, shortened: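 panC conditional knockdown (<5% wild-type PanC) grown to OD600 ~0.2 in 7H9 with Hyg 50 μg/mL, Km 25 μg/mL, Gm 5 μg/mL, diluted 500-fold. 2-fold serial dilutions from 4 mM starting concentration in 7H9 with half-strength antibiotics, with or without ATc (20 ng/mL) alone or ATc plus pantothenate (50 μg/mL). 37 °C, growth scored visually at 7, 10, 14 days.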

CC(C)(C)[C@@H](O)C(=O)NS(=O)(=O)OC[C@H]1O[C@@H](n2cnc3c(N)ncnc32)[C@H](O)[C@@H]1O
growth inhibition (GI) [1]: inactive | Ki (Pantothenate synthetase): 270 nM | growth inhibition (GI) [2]: inactive

CC(C)(C)[C@@H](O)C(=O)NS(=O)(=O)OC[C@H]1O[C@@H](n2cnc3c(N)ncnc32)[C@@H](O)[C@@H]1O
growth inhibition (GI) [1]: inactive | Ki (Pantothenate synthetase): 1730 nM | growth inhibition (GI) [2]: inactive

CC(C)(C)[C@@H](O)C(=O)NS(=O)(=O)OC[C@H]1C[C@@H](n2cnc3c(N)ncnc32)[C@H](O)[C@@H]1O
growth inhibition (GI) [1]: inactive | Ki (Pantothenate synthetase): 870 nM | growth inhibition (GI) [2]: inactive

CC(C)(C)[C@@H](O)C(=O)NS(=O)(=O)OC[C@H]1O[C@@H](n2cnc3c(N)ncnc32)[C@H](F)[C@@H]1O
growth inhibition (GI) [1]: inactive | Ki (Pantothenate synthetase): 990 nM | growth inhibition (GI) [2]: inactive

CC(C)(CO)[C@@H](O)CNS(=O)(=O)NC[C@H]1O[C@@H](n2cnc3c(N)ncnc32)[C@H](O)[C@@H]1O
growth inhibition (GI) [1]: inactive | Ki (Pantothenate synthetase): 3470 nM | growth inhibition (GI) [2]: inactive
